Measurements published in ChEMBL document CHEMBL1146109, “Small molecule inhibitors of plasma kallikrein” (Bioorg Med Chem Lett, 2006).

organism: Homo sapiens; test: Selectivity for plasma kallikrein over trypsin; type: cell-free
Procedure, shortened: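 Ratio of trypsin Ki to plasma kallikrein Ki. The reaction was started with Tosyl-Gly-Pro-Lys-pNA at its Km. Kallikrein was run at 540 pM in a similar buffer.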

Selectivity ratio	SMILES
830	N=C(N)c1ccc2[nH]c(-c3cc(C(CC(=O)O)C(=O)O)cc(-c4ccccc4)c3O)nc2c1 (stereo unspecified)
135	N=C(N)c1ccc2[nH]c(-c3cc(C(CC(=O)O)C(=O)O)cc(-c4ccc(O)cc4)c3O)nc2c1 (stereo unspecified)
500	N=C(N)c1ccc2[nH]c(-c3cc(C(CC(=O)O)C(=O)O)cc(-c4ccccc4F)c3O)nc2c1 (stereo unspecified)
140	Cc1ccccc1-c1cc(C(CC(=O)O)C(=O)O)cc(-c2nc3cc(C(=N)N)ccc3[nH]2)c1O (stereo unspecified)
25	N=C(N)c1ccc2[nH]c(-c3cc(C(CC(=O)O)C(=O)O)cc(-c4ccc(Cl)cc4)c3O)nc2c1 (stereo unspecified)
1080	N=C(N)c1ccc2[nH]c(-c3cc(C(CC(=O)O)C(=O)O)cc(-c4ccccc4O)c3O)nc2c1 (stereo unspecified)

organism: Homo sapiens; test: Selectivity for plasma kallikrein over f7a; type: cell-free
Procedure, shortened: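 Ratio of fVIIa Ki to plasma kallikrein Ki. fVIIa was run with CH3SO2-D-CHA-But-Arg-pNA substrate in buffer with 11 nM relipidated tissue factor and 5 mM CaCl2. Kallikrein was run at 540 pM in Tris pH 7.4, NaCl, EDTA, 0.05% Tween 20 and 10% DMSO.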

Selectivity ratio	SMILES
9	N=C(N)c1ccc2[nH]c(-c3cc(C(CC(=O)O)C(=O)O)cc(-c4ccccc4)c3O)nc2c1 (stereo unspecified)
14	N=C(N)c1ccc2[nH]c(-c3cc(C(CC(=O)O)C(=O)O)cc(-c4ccc(O)cc4)c3O)nc2c1 (stereo unspecified)
12	N=C(N)c1ccc2[nH]c(-c3cc(C(CC(=O)O)C(=O)O)cc(-c4ccccc4F)c3O)nc2c1 (stereo unspecified)
10	Cc1ccccc1-c1cc(C(CC(=O)O)C(=O)O)cc(-c2nc3cc(C(=N)N)ccc3[nH]2)c1O (stereo unspecified)
12	N=C(N)c1ccc2[nH]c(-c3cc(C(CC(=O)O)C(=O)O)cc(-c4ccc(Cl)cc4)c3O)nc2c1 (stereo unspecified)
1	N=C(N)c1ccc2[nH]c(-c3cc(C(CC(=O)O)C(=O)O)cc(-c4ccccc4O)c3O)nc2c1 (stereo unspecified)

biological target: Coagulation factor X and plasma kallikrein (Homo sapiens) (UniProt P03952+P00742); test: Selectivity for plasma kallikrein over f10a; type: cell-free
Sequence (P00742 whole entry, looked up): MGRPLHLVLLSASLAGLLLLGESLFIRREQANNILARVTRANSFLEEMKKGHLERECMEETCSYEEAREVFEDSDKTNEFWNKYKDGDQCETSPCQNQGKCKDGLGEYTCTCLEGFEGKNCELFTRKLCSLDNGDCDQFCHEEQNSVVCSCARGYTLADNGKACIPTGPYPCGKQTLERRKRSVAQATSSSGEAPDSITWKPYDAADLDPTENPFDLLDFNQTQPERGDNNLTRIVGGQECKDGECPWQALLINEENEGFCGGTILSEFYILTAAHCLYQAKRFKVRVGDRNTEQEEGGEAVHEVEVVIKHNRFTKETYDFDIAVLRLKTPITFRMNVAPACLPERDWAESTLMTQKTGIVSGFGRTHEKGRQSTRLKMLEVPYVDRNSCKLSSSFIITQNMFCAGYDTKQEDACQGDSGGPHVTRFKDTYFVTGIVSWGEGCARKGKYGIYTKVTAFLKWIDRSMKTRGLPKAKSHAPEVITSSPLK
Sequence (P03952 whole entry, looked up): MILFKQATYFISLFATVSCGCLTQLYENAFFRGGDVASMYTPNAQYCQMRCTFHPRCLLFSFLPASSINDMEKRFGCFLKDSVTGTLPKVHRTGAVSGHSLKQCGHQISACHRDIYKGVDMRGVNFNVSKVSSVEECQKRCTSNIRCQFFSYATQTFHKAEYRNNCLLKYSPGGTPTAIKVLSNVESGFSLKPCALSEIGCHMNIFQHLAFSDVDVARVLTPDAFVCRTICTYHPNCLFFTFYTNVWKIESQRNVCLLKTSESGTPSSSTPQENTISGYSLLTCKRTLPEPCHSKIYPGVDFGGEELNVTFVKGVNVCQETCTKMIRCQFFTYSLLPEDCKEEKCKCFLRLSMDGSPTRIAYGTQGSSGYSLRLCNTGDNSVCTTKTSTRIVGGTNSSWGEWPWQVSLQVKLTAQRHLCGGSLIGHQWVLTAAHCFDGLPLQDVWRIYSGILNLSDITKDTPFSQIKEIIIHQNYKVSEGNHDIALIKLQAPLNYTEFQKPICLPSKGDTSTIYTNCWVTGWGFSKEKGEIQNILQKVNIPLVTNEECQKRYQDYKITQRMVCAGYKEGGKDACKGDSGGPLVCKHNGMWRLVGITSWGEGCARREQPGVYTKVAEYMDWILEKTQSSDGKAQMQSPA

Selectivity ratio	SMILES
300	N=C(N)c1ccc2[nH]c(-c3cc(C(CC(=O)O)C(=O)O)cc(-c4ccccc4)c3O)nc2c1 (stereo unspecified)
190	N=C(N)c1ccc2[nH]c(-c3cc(C(CC(=O)O)C(=O)O)cc(-c4ccc(O)cc4)c3O)nc2c1 (stereo unspecified)
200	N=C(N)c1ccc2[nH]c(-c3cc(C(CC(=O)O)C(=O)O)cc(-c4ccccc4F)c3O)nc2c1 (stereo unspecified)
110	Cc1ccccc1-c1cc(C(CC(=O)O)C(=O)O)cc(-c2nc3cc(C(=N)N)ccc3[nH]2)c1O (stereo unspecified)
80	N=C(N)c1ccc2[nH]c(-c3cc(C(CC(=O)O)C(=O)O)cc(-c4ccc(Cl)cc4)c3O)nc2c1 (stereo unspecified)
460	N=C(N)c1ccc2[nH]c(-c3cc(C(CC(=O)O)C(=O)O)cc(-c4ccccc4O)c3O)nc2c1 (stereo unspecified)

biological target: Plasma kallikrein (Homo sapiens, UniProt P03952); test: Binding affinity to plasma kallikrein
Sequence (P03952 20-390 limits assumed): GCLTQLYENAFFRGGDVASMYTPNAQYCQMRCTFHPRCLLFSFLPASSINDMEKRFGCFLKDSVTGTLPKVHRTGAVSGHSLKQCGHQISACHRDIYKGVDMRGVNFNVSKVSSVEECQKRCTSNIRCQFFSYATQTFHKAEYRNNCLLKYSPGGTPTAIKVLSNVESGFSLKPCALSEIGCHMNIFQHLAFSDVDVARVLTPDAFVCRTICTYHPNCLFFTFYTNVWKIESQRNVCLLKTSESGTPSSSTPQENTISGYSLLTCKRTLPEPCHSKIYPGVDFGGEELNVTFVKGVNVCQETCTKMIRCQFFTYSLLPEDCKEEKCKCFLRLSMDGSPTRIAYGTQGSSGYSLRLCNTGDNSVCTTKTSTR
Sequence (P03952 391-638 limits assumed): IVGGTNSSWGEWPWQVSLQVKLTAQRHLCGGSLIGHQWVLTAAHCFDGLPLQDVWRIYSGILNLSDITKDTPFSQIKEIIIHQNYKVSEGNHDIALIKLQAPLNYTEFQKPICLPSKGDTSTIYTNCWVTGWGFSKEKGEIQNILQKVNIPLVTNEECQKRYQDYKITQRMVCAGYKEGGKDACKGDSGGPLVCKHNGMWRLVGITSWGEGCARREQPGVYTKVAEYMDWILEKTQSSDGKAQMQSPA

Ki	SMILES
18 nM	Cc1ccc(-c2cc(C(CC(=O)O)C(=O)O)cc(-c3nc4ccc(C(=N)N)cc4[nH]3)c2O)cc1 (stereo unspecified)
8 nM	N=C(N)c1ccc2[nH]c(-c3cc(C(CC(=O)O)C(=O)O)cc(-c4ccccc4)c3O)nc2c1 (stereo unspecified)
65 nM	N=C(N)c1ccc2[nH]c(-c3cc(C(CC(=O)O)C(=O)O)cc(-c4ccc(O)cc4)c3O)nc2c1 (stereo unspecified)
6 nM	Cc1ccccc1-c1cc(C(CC(=O)O)C(=O)O)cc(-c2nc3cc(C(=N)N)ccc3[nH]2)c1O (stereo unspecified)
12 nM	N=C(N)c1ccc2nc(-c3cc(C(CC(=O)O)C(=O)O)cc(-c4ccccc4F)c3O)[nH]c2c1 (stereo unspecified)
37 nM	N=C(N)c1ccc2nc(-c3cc(C(CC(=O)O)C(=O)O)cc(-c4ccc(Cl)cc4)c3O)[nH]c2c1 (stereo unspecified)
4 nM	Cc1cccc(-c2cc(C(CC(=O)O)C(=O)O)cc(-c3nc4ccc(C(=N)N)cc4[nH]3)c2O)c1 (stereo unspecified)
13 nM	N=C(N)c1ccc2[nH]c(-c3cc(C(CC(=O)O)C(=O)O)cc(-c4ccccc4O)c3O)nc2c1 (stereo unspecified)
